Assay results taken from ChEMBL document CHEMBL1926680, “The de-guanidinylated derivative of peramivir remains a potent inhibitor of influenza neuraminidase” (Bioorg Med Chem Lett, 2011).
The source made the active and inactive calls. The rule behind the calls is not given here.

Assays:
Neuraminidase = Neuraminidase (Influenza A virus, UniProt B4URF0); test: Inhibition of influenza A virus neuraminidase
Influenza A virus [1] = test: Antiviral activity against NP40-inactivated Influenza A virus (A/Brisbane/59/2007(H1N1)) preincubated with virus for 10 mins by viral hemagglutinination titter assay; format: functional, organism-based
Summary of the method: (§1)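 Inhibitor dilutions were incubated for 10 min at room temperature with 0.2% NP40-inactivated virus, diluted to match the activity of 1000 ng/mL recombinant enzyme stock. The 4-methylumbelliferyl sialic acid substrate was then added in Tris/CaCl2/NaCl buffer, pH 7.5. Neuraminidase activity was read fluorimetrically (ex 365, em 445 nm), and IC50 was taken from the dose–response curve.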

Influenza A virus [2] = test: Antiviral activity against NP40-inactivated Influenza A virus (A/Brisbane/59/2007(H1N1)) preincubated with virus for 2 hrs by viral hemagglutinination titter assay; format: functional, organism-based
Summary of the method: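 The virus assay used 0.2% NP40-inactivated virus, diluted to match the activity of 1000 ng/mL recombinant enzyme stock, with inhibitor preincubation lengthened to 2 h at room temperature before the 4-methylumbelliferyl substrate was added. Reaction was in pH 7.5 Tris/CaCl2/NaCl buffer, with fluorescence read at ex 365/em 445 nm. IC50 came from dose–response.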

[3] = molecular target: Neuraminidase (Influenza A virus (strain A/Brevig Mission/1/1918 H1N1) (Influenza Avirus (strain A/South Carolina/1/1918 H1N1)), UniProt Q9IGQ6); test: Inhibition of Influenza A virus (A/Brevig Mission/1/1918(H1N1)) recombinant soluble neuraminidase using 2'-4(methylumbelliferyl)-alpha-D-N-acetylneuraminic acid substrate by fluorimetric assay
Summary of the method: (§2)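 Recombinant soluble neuraminidase (400 ng/mL final) in 50 mM Tris, 5 mM CaCl2, 200 mM NaCl, pH 7.5, was mixed with a range of inhibitor concentrations and 2'-4-methylumbelliferyl substrate (200 µM final, 1.5% total DMSO). Fluorescence (ex 365 nm, em 445 nm) was followed over 5 min, and IC50 was taken from the full dose–response curve.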

[4] = molecular target: Neuraminidase (Influenza A virus (strain A/Brevig Mission/1/1918 H1N1) (Influenza Avirus (strain A/South Carolina/1/1918 H1N1))) (UniProt Q9IGQ6); test: Inhibition of Influenza A virus (A/Brevig Mission/1/1918(H1N1)) recombinant neuraminidase by dose responsive study; summary of the method: as §2
[5] = molecular target: Neuraminidase (Influenza A virus) (UniProt B4URF0); test: Inhibition of NP40-inactivated Influenza A virus (A/Brisbane/59/2007(H1N1)) neuraminidase after 10 mins by dose responsive study; summary of the method: as §1
[6] = molecular target: Neuraminidase (Influenza A virus (strain A/Brevig Mission/1/1918 H1N1) (Influenza Avirus (strain A/South Carolina/1/1918 H1N1))) (UniProt Q9IGQ6); test: Competitive inhibition of Influenza A virus (A/Brevig Mission/1/1918(H1N1)) recombinant soluble neuraminidase at 3.75 to 15 nM using 2'-4(methylumbelliferyl)-alpha-D-N-acetylneuraminic acid substrate by fluorimetric based Lineweaver-Burk plot analysis
Summary of the method: (§3)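 For kinetics, substrate working solution was serially diluted in assay buffer (50 mM Tris, 5 mM CaCl2, 200 mM NaCl, pH 7.5) containing 4% DMSO. Recombinant soluble neuraminidase reaction progress was followed fluorimetrically (ex 365, em 445 nm) for 10 min at several substrate and inhibitor concentrations to derive Ki.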

[7] = molecular target: Neuraminidase (Influenza A virus (strain A/Brevig Mission/1/1918 H1N1) (Influenza Avirus (strain A/South Carolina/1/1918 H1N1))) (UniProt Q9IGQ6); test: Competitive inhibition of Influenza A virus (A/Brevig Mission/1/1918(H1N1)) recombinant soluble neuraminidase at 3.75 to 15 nM using 2'-4(methylumbelliferyl)-alpha-D-N-acetylneuraminic acid substrate by fluorimetric based Michaelis-Menten equation analysis; summary of the method: as §3
[8] = molecular target: Neuraminidase (Influenza A virus (strain A/Brevig Mission/1/1918 H1N1) (Influenza Avirus (strain A/South Carolina/1/1918 H1N1))) (UniProt Q9IGQ6); test: Competitive inhibition of Influenza A virus (A/Brevig Mission/1/1918(H1N1)) recombinant soluble neuraminidase at 0.7 to 3 nM using 2'-4(methylumbelliferyl)-alpha-D-N-acetylneuraminic acid substrate by fluorimetric based Lineweaver-Burk plot analysis
Summary of the method: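 Recombinant soluble neuraminidase (1000 ng/mL stock, 400 ng/mL in well) in 50 mM Tris pH 7.5, 200 mM NaCl, 5 mM CaCl2. The 4-methylumbelliferyl sialic acid substrate working solution was serially diluted in buffer with 4% DMSO. Reaction progress was read by fluorescence (ex 365, em 445 nm) over 10 min across several substrate and inhibitor concentrations. Substrate-only controls were run.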

[9] = molecular target: Neuraminidase (Influenza A virus (strain A/Brevig Mission/1/1918 H1N1) (Influenza Avirus (strain A/South Carolina/1/1918 H1N1))) (UniProt Q9IGQ6); test: Competitive inhibition of Influenza A virus (A/Brevig Mission/1/1918(H1N1)) recombinant soluble neuraminidase at 0.7 to 3 nM using 2'-4(methylumbelliferyl)-alpha-D-N-acetylneuraminic acid substrate by fluorimetric based Michaelis-Menten equation analysis; summary of the method: as §3

Neuraminidase (Influenza A virus (strain A/Brevig Mission/1/1918 H1N1) (Influenza Avirus (strain A/South Carolina/1/1918 H1N1))), sequence (Q9IGQ6 whole entry): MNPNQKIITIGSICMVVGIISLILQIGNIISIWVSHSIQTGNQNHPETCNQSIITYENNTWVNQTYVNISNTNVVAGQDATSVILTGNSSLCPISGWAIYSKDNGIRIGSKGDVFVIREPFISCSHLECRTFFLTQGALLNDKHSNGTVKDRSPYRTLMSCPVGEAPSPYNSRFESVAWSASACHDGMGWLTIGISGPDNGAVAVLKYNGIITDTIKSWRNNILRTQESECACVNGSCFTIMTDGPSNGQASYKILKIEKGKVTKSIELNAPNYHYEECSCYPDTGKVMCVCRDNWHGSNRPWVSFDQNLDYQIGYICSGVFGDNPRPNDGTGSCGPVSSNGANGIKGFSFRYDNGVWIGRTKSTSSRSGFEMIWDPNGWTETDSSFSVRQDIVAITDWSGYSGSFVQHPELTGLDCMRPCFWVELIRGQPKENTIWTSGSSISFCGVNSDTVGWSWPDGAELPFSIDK
Neuraminidase (Influenza A virus (strain A/Brevig Mission/1/1918 H1N1) (Influenza Avirus (strain A/South Carolina/1/1918 H1N1)), UniProt Q9IGQ6), sequence (Q9IGQ6 whole entry): as above
Neuraminidase (Influenza A virus), sequence (B4URF0 as listed by the source): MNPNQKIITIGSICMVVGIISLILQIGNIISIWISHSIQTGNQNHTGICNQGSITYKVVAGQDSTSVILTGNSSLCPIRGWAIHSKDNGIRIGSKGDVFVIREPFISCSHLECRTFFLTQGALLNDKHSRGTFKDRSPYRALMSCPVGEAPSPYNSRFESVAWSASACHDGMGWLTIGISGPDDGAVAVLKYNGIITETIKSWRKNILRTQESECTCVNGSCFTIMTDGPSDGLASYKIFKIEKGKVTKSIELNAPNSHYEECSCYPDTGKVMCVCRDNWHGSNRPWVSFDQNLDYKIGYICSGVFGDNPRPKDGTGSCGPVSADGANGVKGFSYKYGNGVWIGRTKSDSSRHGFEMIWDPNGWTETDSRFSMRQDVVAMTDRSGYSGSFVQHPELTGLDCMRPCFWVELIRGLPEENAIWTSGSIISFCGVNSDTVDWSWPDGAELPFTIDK
Neuraminidase, sequence (B4URF0 whole entry): as the sequence (B4URF0 as listed by the source) above

CCOC(=O)C1=C[C@@H](OC(CC)CC)[C@H](NC(C)=O)[C@@H](NC(=N)N)C1 gave an IC50 (Neuraminidase) of 0.0005 µM.
CCC(CC)[C@H](NC(C)=O)[C@@H]1[C@H](O)[C@@H](C(=O)O)C[C@H]1N was tested, and the IC50 (Influenza A virus [1]) was 0.0073 µM, the IC50 (Influenza A virus [2]) was 0.0022 µM and the IC50 [3] was 0.0177 µM. For the same compound, the Ki [3] was 0.0075 µM, the inhibition [4] was “Dose-dependent effect” and the inhibition [5] was “Dose-dependent effect”. For the same compound, the inhibition [6] was “Active” and the inhibition [7] was “Active”.
Work on CCC(CC)[C@H](NC(C)=O)[C@@H]1[C@H](O)[C@@H](C(=O)O)C[C@H]1NC(=N)N [PERAMIVIR ANHYDROUS] yielded an IC50 (Influenza A virus [1]) of 0.00086 µM, an IC50 [3] of 0.0034 µM and a Ki [3] of 0.00083 µM. For the same compound, the inhibition [4] was “Dose-dependent effect”, the inhibition [5] was “Dose-dependent effect” and the inhibition [8] was “Active”. The inhibition [9] was “Active”.
With N[C@H]1CC[C@@](O)(C(=O)O)C1 the IC50 [3] was 37000 µM.
Work on N=C(N)N[C@H]1CC[C@@](O)(C(=O)O)C1 yielded an IC50 [3] of 4000 µM.
Work on CCOC(=O)C1=C[C@@H](OC(CC)CC)[C@H](NC(C)=O)[C@@H](N)C1 [OSELTAMIVIR] yielded an IC50 (Neuraminidase) of 0.001 µM.
